Laboratory results from ChEMBL document CHEMBL1142492 (J Med Chem, 2008).

What was measured:
[1] = target: Tyrosine-protein kinase Fyn (Homo sapiens) (UniProt P06241); experiment: Inhibition of FYN at 3 uM
How it was run: (§1)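 Single-concentration kinase panel scoring: each value is the percentage of enzyme activity remaining relative to a DMSO-only control. An activity statistically indistinct from DMSO control was scored "no hit".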

[2] = target: LIM domain kinase 1 (Homo sapiens) (UniProt P53667); experiment: Inhibition of LIMK1 at 3 uM
[3] = target: Mast/stem cell growth factor receptor Kit (Homo sapiens) (UniProt P10721); experiment: Inhibition of KIT at 3 uM
Homo sapiens [4] = species on record: Homo sapiens; conditions: 3 uM
[5] = system: Epidermal growth factor receptor (Homo sapiens), P00533 [L861Q]; experiment: Inhibition of EGFR L861Q mutant at 3 uM; format: protein assay; how it was run: as §1
[6] = target: Dual specificity tyrosine-phosphorylation-regulated kinase 1B (Homo sapiens) (UniProt Q9Y463); experiment: Inhibition of DYRK1B at 3 uM
[7] = target: Calcium/calmodulin-dependent protein kinase type IV (Homo sapiens) (UniProt Q16566); experiment: Inhibition of CAMK4 at 3 uM
[8] = system: Tyrosine-protein kinase ABL1 (Homo sapiens), P00519 [Y253F]; experiment: Inhibition of ABL1 Y253F mutant at 3 uM
[9] = target: Serine/threonine-protein kinase LATS2 (Homo sapiens) (UniProt Q9NRM7); experiment: Inhibition of LATS2 at 3 uM
[10] = target: Epidermal growth factor receptor (Homo sapiens) (UniProt P00533); experiment: Inhibition of EGFR at 3 uM; how it was run: as §1
[11] = target: TGF-beta receptor type-1 (Homo sapiens) (UniProt P36897); experiment: Inhibition of TGFBR1 at 3 uM
[12] = target: Serine/threonine-protein kinase 4 (Homo sapiens) (UniProt Q13043); experiment: Inhibition of MST1 at 3 uM
[13] = target: Cyclin-dependent kinase 19 (Homo sapiens) (UniProt Q9BWU1); experiment: Inhibition of CDK11 at 3 uM
[14] = system: Tyrosine-protein kinase ABL1 (Homo sapiens), P00519 [F317I]; experiment: Inhibition of ABL1 F317I mutant at 3 uM
[15] = target: Serine/threonine-protein kinase MRCK alpha (Homo sapiens) (UniProt Q5VT25); conditions: 3 uM
[16] = target: Sodium-dependent dopamine transporter (Homo sapiens) (UniProt Q01959); experiment: Inhibition of human DAT at 3 uM
How it was run: (§2)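 Counter-screen binding/enzyme panel at single 3 μM, n=2; results as percent inhibition. Species per target as listed (rat NMDA, GABAA sites; human receptors, transporters; rabbit ACE).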

[17] = target: 5-hydroxytryptamine receptor 1A (Homo sapiens) (UniProt P08908); experiment: Inhibition of human 5HT1A receptor at 3 uM; how it was run: as §2
Rattus norvegicus [18] = species on record: Rattus norvegicus; conditions: 3 uM
[19] = target: Activin receptor type-1B (Homo sapiens) (UniProt P36896); experiment: Inhibition of ACVR1B at 3 uM
[20] = target: Myotonin-protein kinase (Homo sapiens) (UniProt Q09013); experiment: Inhibition of DMPK at 3 uM
[21] = target: BDNF/NT-3 growth factors receptor (Homo sapiens) (UniProt Q16620); experiment: Inhibition of TRKB at 3 uM
[22] = target: Serine/threonine-protein kinase PLK1 (Homo sapiens) (UniProt P53350); experiment: Inhibition of PLK1 at 3 uM
[23] = target: Tyrosine-protein kinase BTK (Homo sapiens) (UniProt Q06187); experiment: Inhibition of BTK at 3 uM
[24] = target: Phosphorylase b kinase gamma catalytic chain, liver/testis isoform (Homo sapiens) (UniProt P15735); experiment: Inhibition of PHKG2 at 3 uM
[25] = target: Serine/threonine-protein kinase PAK 6 (Homo sapiens) (UniProt Q9NQU5); experiment: Inhibition of PAK6 at 3 uM
[26] = target: Serine/threonine-protein kinase PAK 2 (Homo sapiens) (UniProt Q13177); experiment: Inhibition of PAK2 at 3 uM
[27] = target: Serine/threonine-protein kinase Nek1 (Homo sapiens) (UniProt Q96PY6); experiment: Inhibition of NEK1 at 3 uM
[28] = system: Proto-oncogene tyrosine-protein kinase receptor Ret (Homo sapiens), P07949 [M918T]; experiment: Inhibition of RET M918T mutant at 3 uM
[29] = target: Citron Rho-interacting kinase (Homo sapiens) (UniProt O14578); experiment: Inhibition of CIT at 3 uM
[30] = target: Cyclin-dependent kinase 5 (Homo sapiens) (UniProt Q00535); experiment: Inhibition of CDK5 at 3 uM
[31] = target: Serine/threonine-protein kinase ULK1 (Homo sapiens) (UniProt O75385); experiment: Inhibition of ULK1 at 3 uM
[32] = target: Serine/threonine-protein kinase NLK (Homo sapiens) (UniProt Q9UBE8); experiment: Inhibition of NLK at 3 uM
[33] = system: Phosphatidylinositol 4,5-bisphosphate 3-kinase catalytic subunit alpha isoform (Homo sapiens), P42336 [E545K]; experiment: Inhibition of PIK3CA E545K mutant at 3 uM
[34] = target: Macrophage-stimulating protein receptor (Homo sapiens) (UniProt Q04912); experiment: Inhibition of MST1R at 3 uM
[35] = target: Serine/threonine-protein kinase pim-1 (Homo sapiens) (UniProt P11309); experiment: Inhibition of PIM1 at 3 uM
[36] = target: Serine/threonine-protein kinase DCLK1 (Homo sapiens) (UniProt O15075); experiment: Inhibition of DCAMKL1 at 3 uM
[37] = target: Serine/threonine-protein kinase BRSK1 (Homo sapiens) (UniProt Q8TDC3); experiment: Inhibition of BRSK1 at 3 uM
[38] = target: Mitogen-activated protein kinase kinase kinase 9 (Homo sapiens) (UniProt P80192); experiment: Inhibition of MLK1 at 3 uM
[39] = target: Serine/threonine-protein kinase PAK 4 (Homo sapiens) (UniProt O96013); experiment: Inhibition of PAK4 at 3 uM
Homo sapiens [40] = species on record: Homo sapiens; conditions: 3 uM; remark: listed apart in the source
Rattus norvegicus [41] = species on record: Rattus norvegicus; conditions: 3 uM; remark: listed apart in the source
[42] = target: Macrophage colony-stimulating factor 1 receptor (Homo sapiens) (UniProt P07333); experiment: Inhibition of CSF1R at 3 uM
[43] = target: Adenosine receptor A3 (Homo sapiens) (UniProt P0DMS8); experiment: Inhibition of human adenosine A3 receptor at 3 uM; how it was run: as §2
[44] = target: Androgen receptor (Rattus norvegicus) (UniProt P15207); experiment: Inhibition of rat androgen receptor at 3 uM
[45] = target: Type-1 angiotensin II receptor (Homo sapiens) (UniProt P30556); experiment: Inhibition of human AT1 receptor at 3 uM; how it was run: as §2
[46] = target: Kappa-type opioid receptor (Homo sapiens) (UniProt P41145); experiment: Inhibition of human kappa opioid receptor at 3 uM

Serine/threonine-protein kinase PAK 4 (Homo sapiens), sequence (O96013 whole entry, looked up): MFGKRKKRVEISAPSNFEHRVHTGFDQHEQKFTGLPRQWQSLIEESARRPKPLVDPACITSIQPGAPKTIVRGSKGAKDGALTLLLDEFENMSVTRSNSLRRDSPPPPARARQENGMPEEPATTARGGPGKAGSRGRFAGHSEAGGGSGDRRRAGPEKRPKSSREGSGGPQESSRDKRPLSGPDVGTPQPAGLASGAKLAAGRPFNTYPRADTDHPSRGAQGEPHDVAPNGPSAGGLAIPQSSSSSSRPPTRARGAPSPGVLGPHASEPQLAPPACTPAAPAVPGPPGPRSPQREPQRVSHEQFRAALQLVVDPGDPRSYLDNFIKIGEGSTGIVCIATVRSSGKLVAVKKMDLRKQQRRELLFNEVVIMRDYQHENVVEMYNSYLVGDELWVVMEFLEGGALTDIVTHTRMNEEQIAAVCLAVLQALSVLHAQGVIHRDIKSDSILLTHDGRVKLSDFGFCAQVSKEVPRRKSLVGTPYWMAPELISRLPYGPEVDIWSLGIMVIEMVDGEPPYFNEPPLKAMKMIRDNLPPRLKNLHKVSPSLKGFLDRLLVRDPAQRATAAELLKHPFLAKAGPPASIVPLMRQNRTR
Sodium-dependent dopamine transporter (Homo sapiens), sequence (Q01959 whole entry): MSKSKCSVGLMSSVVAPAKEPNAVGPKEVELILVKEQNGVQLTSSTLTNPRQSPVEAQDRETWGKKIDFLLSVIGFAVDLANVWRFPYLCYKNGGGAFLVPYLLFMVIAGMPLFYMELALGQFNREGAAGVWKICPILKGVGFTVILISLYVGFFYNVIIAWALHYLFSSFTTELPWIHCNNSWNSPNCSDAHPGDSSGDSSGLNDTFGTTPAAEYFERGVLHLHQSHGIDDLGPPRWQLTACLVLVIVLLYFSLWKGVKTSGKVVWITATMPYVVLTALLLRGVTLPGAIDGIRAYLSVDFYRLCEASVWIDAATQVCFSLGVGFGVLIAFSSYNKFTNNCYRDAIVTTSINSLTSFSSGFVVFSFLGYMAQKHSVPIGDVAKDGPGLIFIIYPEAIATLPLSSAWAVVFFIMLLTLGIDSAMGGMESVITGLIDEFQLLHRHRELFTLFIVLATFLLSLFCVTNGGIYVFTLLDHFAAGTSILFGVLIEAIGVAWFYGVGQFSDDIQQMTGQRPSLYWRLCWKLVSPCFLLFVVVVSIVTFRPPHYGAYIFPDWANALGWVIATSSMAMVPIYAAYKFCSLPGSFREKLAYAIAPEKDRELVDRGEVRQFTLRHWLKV
Serine/threonine-protein kinase Nek1 (Homo sapiens), sequence (Q96PY6 whole entry): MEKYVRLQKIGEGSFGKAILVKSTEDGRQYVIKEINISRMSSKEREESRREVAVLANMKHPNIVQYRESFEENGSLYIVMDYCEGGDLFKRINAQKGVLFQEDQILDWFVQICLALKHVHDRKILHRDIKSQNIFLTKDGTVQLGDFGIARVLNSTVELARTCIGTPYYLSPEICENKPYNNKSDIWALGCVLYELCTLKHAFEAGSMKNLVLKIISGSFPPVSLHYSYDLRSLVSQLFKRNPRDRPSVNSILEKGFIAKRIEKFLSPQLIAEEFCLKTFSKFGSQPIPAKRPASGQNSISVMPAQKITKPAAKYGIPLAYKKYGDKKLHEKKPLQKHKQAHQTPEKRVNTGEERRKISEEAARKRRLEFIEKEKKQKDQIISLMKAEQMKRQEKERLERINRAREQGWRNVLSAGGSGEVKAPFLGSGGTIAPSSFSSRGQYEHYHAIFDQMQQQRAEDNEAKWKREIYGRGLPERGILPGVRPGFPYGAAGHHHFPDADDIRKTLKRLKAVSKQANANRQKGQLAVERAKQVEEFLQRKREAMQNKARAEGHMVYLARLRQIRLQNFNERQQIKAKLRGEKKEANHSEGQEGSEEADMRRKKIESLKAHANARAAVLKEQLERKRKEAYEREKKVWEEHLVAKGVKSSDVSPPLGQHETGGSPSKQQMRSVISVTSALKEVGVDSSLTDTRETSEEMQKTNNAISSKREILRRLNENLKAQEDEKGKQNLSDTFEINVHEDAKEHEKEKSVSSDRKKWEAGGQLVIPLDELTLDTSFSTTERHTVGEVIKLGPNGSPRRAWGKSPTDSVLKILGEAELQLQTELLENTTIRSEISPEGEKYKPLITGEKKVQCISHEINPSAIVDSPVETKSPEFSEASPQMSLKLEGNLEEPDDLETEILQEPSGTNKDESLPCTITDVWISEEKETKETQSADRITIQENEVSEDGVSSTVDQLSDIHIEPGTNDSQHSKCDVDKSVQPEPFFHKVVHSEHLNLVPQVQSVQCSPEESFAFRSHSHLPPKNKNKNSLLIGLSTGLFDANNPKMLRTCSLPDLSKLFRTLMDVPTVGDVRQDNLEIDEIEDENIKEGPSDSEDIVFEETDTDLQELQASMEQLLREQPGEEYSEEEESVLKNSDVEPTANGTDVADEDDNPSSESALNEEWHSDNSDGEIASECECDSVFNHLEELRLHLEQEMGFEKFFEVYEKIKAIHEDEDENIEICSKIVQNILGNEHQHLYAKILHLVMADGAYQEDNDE
Serine/threonine-protein kinase pim-1 (Homo sapiens), sequence (P11309 whole entry, looked up): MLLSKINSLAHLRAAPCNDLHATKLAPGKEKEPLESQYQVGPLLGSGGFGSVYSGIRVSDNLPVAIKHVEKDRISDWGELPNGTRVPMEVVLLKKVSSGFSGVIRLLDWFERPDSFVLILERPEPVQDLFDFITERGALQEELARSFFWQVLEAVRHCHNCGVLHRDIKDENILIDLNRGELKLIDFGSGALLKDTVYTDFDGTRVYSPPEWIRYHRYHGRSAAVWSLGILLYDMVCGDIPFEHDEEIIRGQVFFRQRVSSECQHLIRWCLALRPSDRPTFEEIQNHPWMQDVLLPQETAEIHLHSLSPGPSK
Dual specificity tyrosine-phosphorylation-regulated kinase 1B (Homo sapiens), sequence (Q9Y463 whole entry, looked up): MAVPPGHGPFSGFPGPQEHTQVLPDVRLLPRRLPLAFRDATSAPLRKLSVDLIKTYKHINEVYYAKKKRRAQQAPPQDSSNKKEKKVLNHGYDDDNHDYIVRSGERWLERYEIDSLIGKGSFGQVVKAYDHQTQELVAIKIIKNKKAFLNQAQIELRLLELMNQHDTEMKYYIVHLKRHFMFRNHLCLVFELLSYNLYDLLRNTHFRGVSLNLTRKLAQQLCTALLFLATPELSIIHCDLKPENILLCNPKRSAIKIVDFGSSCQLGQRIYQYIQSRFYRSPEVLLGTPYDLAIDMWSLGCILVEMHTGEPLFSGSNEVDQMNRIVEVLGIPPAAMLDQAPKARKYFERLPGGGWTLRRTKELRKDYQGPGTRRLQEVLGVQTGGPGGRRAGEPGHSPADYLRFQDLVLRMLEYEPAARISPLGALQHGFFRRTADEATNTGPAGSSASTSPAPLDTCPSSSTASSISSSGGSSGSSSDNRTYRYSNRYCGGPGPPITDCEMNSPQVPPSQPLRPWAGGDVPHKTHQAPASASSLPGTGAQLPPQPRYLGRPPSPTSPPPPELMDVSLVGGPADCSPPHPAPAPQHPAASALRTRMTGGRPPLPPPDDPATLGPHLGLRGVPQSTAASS
Epidermal growth factor receptor (Homo sapiens), P00533 [L861Q], sequence (P00533 whole entry L861Q): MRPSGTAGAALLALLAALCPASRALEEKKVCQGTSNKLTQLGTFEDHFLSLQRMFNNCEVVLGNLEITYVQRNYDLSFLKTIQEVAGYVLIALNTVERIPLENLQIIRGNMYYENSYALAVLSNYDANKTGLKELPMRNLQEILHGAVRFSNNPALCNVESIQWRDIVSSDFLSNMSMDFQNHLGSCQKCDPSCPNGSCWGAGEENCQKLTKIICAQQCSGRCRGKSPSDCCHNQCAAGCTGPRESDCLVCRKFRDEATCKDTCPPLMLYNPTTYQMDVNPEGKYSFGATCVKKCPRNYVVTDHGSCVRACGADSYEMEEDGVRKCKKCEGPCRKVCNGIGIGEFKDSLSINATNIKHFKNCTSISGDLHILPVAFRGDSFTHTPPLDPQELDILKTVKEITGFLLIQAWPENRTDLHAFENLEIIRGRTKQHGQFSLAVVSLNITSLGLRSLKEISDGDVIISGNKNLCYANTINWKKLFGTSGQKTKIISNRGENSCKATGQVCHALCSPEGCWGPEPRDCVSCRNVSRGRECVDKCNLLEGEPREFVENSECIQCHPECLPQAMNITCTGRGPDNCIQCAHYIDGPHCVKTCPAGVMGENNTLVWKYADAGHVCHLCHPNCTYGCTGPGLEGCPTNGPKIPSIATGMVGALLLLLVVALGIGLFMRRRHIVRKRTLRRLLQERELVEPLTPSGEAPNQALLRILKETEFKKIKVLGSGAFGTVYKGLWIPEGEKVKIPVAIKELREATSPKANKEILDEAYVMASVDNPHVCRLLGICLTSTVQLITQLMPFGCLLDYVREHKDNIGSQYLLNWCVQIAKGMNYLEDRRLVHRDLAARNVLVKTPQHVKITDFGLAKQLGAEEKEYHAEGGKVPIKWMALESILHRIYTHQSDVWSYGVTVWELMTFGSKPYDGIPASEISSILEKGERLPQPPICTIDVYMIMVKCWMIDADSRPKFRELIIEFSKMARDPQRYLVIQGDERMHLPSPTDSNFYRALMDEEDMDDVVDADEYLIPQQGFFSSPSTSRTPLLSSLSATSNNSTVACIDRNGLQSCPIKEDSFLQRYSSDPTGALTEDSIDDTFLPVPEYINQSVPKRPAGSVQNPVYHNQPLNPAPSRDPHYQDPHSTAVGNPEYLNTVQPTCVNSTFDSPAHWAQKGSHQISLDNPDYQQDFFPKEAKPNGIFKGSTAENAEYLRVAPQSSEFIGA
Cyclin-dependent kinase 5 (Homo sapiens), sequence (Q00535 whole entry, looked up): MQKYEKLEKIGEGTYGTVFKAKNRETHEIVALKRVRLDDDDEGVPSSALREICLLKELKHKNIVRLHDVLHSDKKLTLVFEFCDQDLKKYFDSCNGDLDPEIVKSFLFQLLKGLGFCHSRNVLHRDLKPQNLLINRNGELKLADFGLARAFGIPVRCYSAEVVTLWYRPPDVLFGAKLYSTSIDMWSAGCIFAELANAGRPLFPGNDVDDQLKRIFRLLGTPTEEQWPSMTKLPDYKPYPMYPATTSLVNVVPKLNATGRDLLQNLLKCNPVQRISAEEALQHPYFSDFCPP

CN(C)CCOc1cc(-c2cn[nH]c2)ccc1NC(=O)C1COc2ccccc2O1 (stereo unspecified) [SR-3677]
inhibition [1]: < 10%
inhibition [2]: < 10%
inhibition [3]: < 10%
inhibition (Homo sapiens [4]): 7%
inhibition [5]: < 10%
inhibition [6]: < 10%
inhibition [7]: < 10%
inhibition [8]: < 10%
inhibition [9]: 88%
inhibition [10]: < 10%
inhibition [11]: < 10%
inhibition [12]: < 10%
inhibition [13]: < 10%
inhibition [14]: < 10%
inhibition [15]: < 10%
inhibition [16]: 37%
inhibition [17]: 6%
inhibition (Rattus norvegicus [18]): 14%
inhibition [19]: < 10%
inhibition [20]: < 10%
inhibition [21]: < 10%
inhibition [22]: < 10%
inhibition [23]: < 10%
inhibition [24]: < 10%
inhibition [25]: < 10%
inhibition [26]: < 10%
inhibition [27]: < 10%
inhibition [28]: < 10%
inhibition [29]: < 10%
inhibition [30]: < 10%
inhibition [31]: < 10%
inhibition [32]: < 10%
inhibition [33]: < 10%
inhibition [34]: < 10%
inhibition [35]: < 10%
inhibition [36]: < 10%
inhibition [37]: < 10%
inhibition [38]: < 10%
inhibition [39]: < 10%
inhibition (Homo sapiens [40]): 4%
inhibition (Rattus norvegicus [41]): 22%
inhibition [42]: < 10%
inhibition [43]: -4%
inhibition [44]: 10%
inhibition [45]: -1%
inhibition [46]: -7%
